Shown are actives, neighbours in structure and some others; about 1.5% of the full set was active somewhere.
C8 TRAIL sens: caspase-8 TRAIL sensitization. NB7+C8 cells + TRAIL, ATPlite viability luminescence. inhibition (viability loss, TRAIL sensitization), % at 10 µM. 360,000 compounds, 1% hits;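 active = compounds causing at least 50% loss of cell viability in the single-dose screen, relative to plate controls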
FLuc inh counter: counter-screen for luciferase assay inhibitors: firefly luciferase inhibition; P08659; ATPLite firefly luciferase biochemical luminescence, 10 min; inhibition, % at 10 µM; 200,000 compounds, 1.5% hits; AID 1006;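 active = inhibition above about 50% when tested at 10 µM, limit read from the data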
Target sequence (P08659 whole entry, looked up): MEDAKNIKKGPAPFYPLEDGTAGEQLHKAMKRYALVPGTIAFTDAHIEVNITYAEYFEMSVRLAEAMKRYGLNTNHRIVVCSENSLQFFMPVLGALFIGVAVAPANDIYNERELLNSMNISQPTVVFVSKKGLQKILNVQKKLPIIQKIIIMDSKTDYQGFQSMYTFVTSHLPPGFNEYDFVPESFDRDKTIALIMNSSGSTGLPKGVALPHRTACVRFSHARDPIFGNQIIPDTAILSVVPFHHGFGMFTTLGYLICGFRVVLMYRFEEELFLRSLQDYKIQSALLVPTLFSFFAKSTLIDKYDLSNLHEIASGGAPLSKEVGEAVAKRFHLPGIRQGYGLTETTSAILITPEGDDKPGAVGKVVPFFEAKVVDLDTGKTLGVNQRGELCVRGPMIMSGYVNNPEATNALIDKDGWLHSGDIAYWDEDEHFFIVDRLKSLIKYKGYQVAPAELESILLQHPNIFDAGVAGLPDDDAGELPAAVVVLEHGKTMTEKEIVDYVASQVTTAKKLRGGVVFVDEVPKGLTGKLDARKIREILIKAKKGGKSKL
PPC-1+TRAIL kill: PPC-1 cancer cell killing with TRAIL present. PPC-1 cells + TRAIL, ATPLite viability luminescence. cell killing (% activity), % at 4 µM or 5 µM. 220,000 compounds, 0.41% hits. AID 1443;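 active = cell killing above 50% in the first pass at 4 µM, then a duplicate retest at 5 µM averaging 50% or more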;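 also: plate controls were cells with TRAIL plus DMSO for no effect and medium-only wells lacking cells for full effect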
FLuc act counter: firefly luciferase counter-screen for stimulation assays; AID 1027; 200,000 tested, under 10 active; activation factor at 10 µM; ATPlite luciferase biochemical, luminescence, 10 min; 0 = ATP-free wells, 1 = DMSO control; P08659;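 active = luciferase activation factor, scaled between plate controls, of at least 2 with compound at 10 µM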
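Assay system: Luciferase/luciferin detection reagent, cell-free biochemical luciferase assay / Read-out: luciferase activation / Benchmarks: No-ATP low control, compound-free enzyme-plus-ATP high control / Medium: PBS buffer for ATP / Detection: luminescence measurement of luciferase light output / Schedule: 10 min at ambient temperature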
PPC1 cytotox: PPC-1 cell cytotoxicity; shares compounds with PPC-1+TRAIL kill; PPC-1 viability, ATPlite luminescence, overnight; cytotoxicity, % at 5 µM; 1,200 compounds, 50% hits;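 active = reconfirmed compounds whose average cytotoxicity reaches 50% or more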;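 also: 0% = DMSO-treated cells and 100% = wells holding medium but no cells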
An asterisk follows results filed as active; . = no result given.

SMILES | C8 TRAIL sens | FLuc inh counter | PPC-1+TRAIL kill | FLuc act counter | PPC1 cytotox
O=S1(=O)N[C@@H](Cc2ccccc2)COc2cc(N3CCC[C@H]3CO)ccc21 | 6.2 | . | . | . | .
Cc1ccc(-c2cc(=O)c3cc(C)ccc3[nH]2)cc1 | 85.5* | 93.3* | 78.8* | 0.1 | 79.9*
C/C=C(/C)C(=O)OC1CC(C)(C)C[C@H]2C3=CC[C@@H]4[C@@]5(C)CCC(O[C@@H]6O[C@@H](C(=O)O)[C@@H](O)C(O[C@@H]7OC[C@H](O)[C@@H](O)[C@@H]7O[C@@H]7OC(CO)C(O)[C@@H](O)[C@@H]7O)C6O[C@@H]6OC(CO)C(O)C(O)C6O)[C@@](C)(CO)[C@@H]5CC[C@]4(C)[C@]3(C)CC(O)[C@@]12CO (some centres not stated) | -3.0 | . | . | . | .
Cc1cccc(-c2cnn(-c3ccccc3)c2N)c1 | 20.6 | . | . | . | .
Cc1ccc(O)c(C(=O)c2cnn(-c3ccccc3)c2)c1 | 1.7 | 0.3 | 21.6 | 1 | .
CCOc1ccc2[nH]c(S(=O)(=O)CC)nc2c1Cl | -5.5 | -1.8 | 6.5 | 1 | 21.9
COc1ccc(CCn2c(C)cc(C(=O)COC(=O)c3cnccn3)c2C)cc1 | 0.0 | . | . | . | .
Cn1c(-c2ncc(F)cc2F)cc2onc(-c3c(F)cccc3Cl)c2c1=O | 7.1 | . | . | . | .
CCN(CC(=O)NCc1ccc(F)cc1)C(=O)C(C)Oc1cccc(Cl)c1 (configuration not stated) | -0.1 | . | . | . | .
Cc1cc(NC(=O)C2CCCCC2)nc2c1c(=O)oc1ccccc12 | 33.5 | 2.1 | -24.2 | 1 | .
Cc1ccc2nc(-c3sc4nc(C)ccc4c3N)[nH]c2c1 | 54.0* | 62.0* | 31.6 | 0.4 | 23.7
CCn1c(=O)c2sccc2n(Cc2cccc(C)c2)c1=O | -11.3 | . | . | . | .
Cc1nn(-c2ccccn2)c2c1C(=O)CC(C)(C)C2N=[N+]=[N-] (configuration not stated) | 14.1 | . | . | . | .
Cc1cccc(OCC(=O)Nc2cc(NC(=O)COc3cccc(C)c3C)cc(C(=O)O)c2)c1C | -2.4 | . | . | . | .
O=C(O)CCN1C(=O)c2ccc(NC(=O)Cc3ccc(Cl)cc3)cc2C1=O | -1.2 | -2.1 | -2.9 | 1 | .
CCOc1ccc(OCc2cccc(C(=O)O)c2)cc1 | 83.7* | 92.8* | 58.9* | 0.1 | 58.5*
Cc1ccc(C(=O)CSc2nnc(-c3snnc3C)n2C2CC2)cc1 | 24.1 | . | -8.3 | . | .
Cc1cc(=O)[nH]c(SCC(=O)N2CCCCCC2)n1 | 4.0 | -4.7 | 13.8 | 1 | 13.1
CC(=O)Nc1nc2ccc(NC(=O)c3ccco3)cc2s1 | -10.1 | 9.5 | -6.7 | 0.9 | .
Cn1c2ccccc2c(=O)c2ccc(C#CC3(N)CCCCC3)cc21 | 29.8 | . | . | . | .
O=C(NC(=S)Nc1cccnc1)c1cccs1 | 3.5 | 2.9 | 5.3 | 1 | .
c1c2c(cc3sc(N4CCOCC4)nc13)OCCO2 | 78.0* | 83.5* | 63.4* | 0.2 | 60.5*
CCOc1ccc(NC(=O)Nc2cccc(C(=O)O)c2)cc1 | 82.5* | 92.3* | 73.2* | 0.1 | 64.6*
CCOC(=O)c1ccccc1NC(=O)COC(=O)C1CCN(S(=O)(=O)c2ccccc2C(=O)OC)CC1 | 1.5 | . | . | . | .
Cc1cc(C)c(S(=O)(=O)N2CCN(C(=O)CN3C(=O)NC4(CCCC4)C3=O)CC2)c(C)c1 | 4.6 | . | . | . | .
SMILES | C8 TRAIL sens | FLuc inh counter | PPC-1+TRAIL kill | FLuc act counter | PPC1 cytotox
COc1cccc(/C=N/NC(=O)c2ccccc2NC(=O)c2ccco2)c1OC | 3.9 | . | -0.8 | . | .
CCCCCN1C=CC(=C2C(=O)c3ccccc3C2=O)C=C1 | 95.8* | 97.2* | 94.3* | 0 | 94.2*
CCN(CC(=O)Nc1ccc2c(c1)OCCO2)C(=O)/C=C/c1cccc(OC)c1OC | -5.6 | . | . | . | .
CC(=O)c1sc2c(c1OC(=O)c1ccc(Cl)cc1Cl)c(=O)n(-c1ccccc1)c(=S)n2-c1ccccc1 | 14.6 | . | 29.1 | . | 23.4
COc1cc(C(=O)NCC(=O)Nc2ccc(F)c(F)c2)ccc1OCC(=O)N1CCOCC1 | 4.2 | . | . | . | .
COc1cccc(C(=O)Nc2nc3ccccc3[nH]2)c1 | 82.7* | 90.8* | 70.8* | 0.1 | 72.8*
C#Cc1ccc(NC(=O)C2(C)CCN2C(=O)C2(c3ccccc3)CC2)cc1 (configuration not stated) | 44.9 | . | . | . | .
Cc1cn2nc(N)c3ccccc3c2n1 | 17.0 | 0.2 | 18.3 | 1 | .
CN(C(=O)COC(=O)c1cnc(Cl)c(Cl)c1)C1CCS(=O)(=O)C1 (configuration not stated) | 0.9 | -4.0 | 0.1 | 1 | .
O=C(CCN1C(=O)c2ccccc2S1(=O)=O)Nc1cc(Cl)ccc1Cl | 15.5 | . | . | . | .
CCCCCCCCC[n+]1cccc2c3ccccc3ccc21 | 62.1* | -5.7 | 29.5 | 1.1 | 32.4
CCCN=C1N(CC)C[C@@H]2[C@@H]3C(=O)N(C)C(=O)[C@@H]3[C@](C)(C(=O)OC)N12 | 8.7 | . | . | . | .
CN(C)c1ccc(N=Nc2ccccc2C(=O)OCC(=O)Nc2ccccc2C(F)(F)F)cc1 | 11.6 | 16.5 | 1.0 | 0.8 | .
CCCCn1c(N)c(N(CC)C(=O)C2=NN(c3ccccc3)C(=O)CC2)c(=O)[nH]c1=O | -18.4 | . | . | . | .
O=C(/C=C/Nc1ccc(F)c(Cl)c1)c1ccco1 | 11.7 | 41.4 | 29.9 | 0.6 | .
CC(C)=N/N=C1/NC(=O)C(CC(=O)Nc2cc(Cl)ccc2C)S1 (configuration not stated) | 11.2 | -5.2 | 20.3 | 1.1 | .
Cc1nc2cc(NCc3nc4ccccc4n3Cc3ccccc3)ccc2n1C | 17.6 | 86.6* | 60.9* | 0.1 | 63.3*
Fc1ccc(COc2ccc(C(=S)N3CCCC3)cc2)cc1 | -3.5 | . | . | . | .
Cc1cccc(-c2cc(N)n(-c3ccccc3)n2)c1 | 24.1 | 72.5* | 28.2 | 0.3 | 27.2
COc1cc(SC)ccc1C(=O)Nc1ccc2c(c1)OCCO2 | 66.0* | 82.6* | 68.0* | 0.2 | 65.2*
Cc1ccc(CC2CC(=O)N(Cc3ccco3)C2=O)cc1 (configuration not stated) | -5.0 | -7.3 | 12.9 | 1.1 | .
O=[N+]([O-])c1ccc(Sc2cccc[n+]2[O-])c2nonc12 | 19.1 | . | 34.1 | . | 30.9
Cc1ccc(NC(=O)CSc2nnc(COc3ccccc3F)n2N)cc1S(=O)(=O)N1CCOCC1 | 8.7 | . | . | . | .
COCCN(CC(=O)Nc1cccc(C)c1C)C(=O)C1CCN(S(=O)(=O)c2ccccc2)CC1 | 6.1 | . | . | . | .
CCc1ccn2cc(-c3ccc4c(c3)OCO4)nc2c1 | 92.0* | . | 92.5* | . | 91.4*
SMILES | C8 TRAIL sens | FLuc inh counter | PPC-1+TRAIL kill | FLuc act counter | PPC1 cytotox
O=C(O)c1cc(-c2ccc3c(c2)OCO3)nc2ccccc12 | 21.8 | 44.7 | 28.1 | 0.6 | .
COc1cc(-c2cc(C(=O)N3CCN(c4ccccn4)CC3)c3ccccc3n2)cc(OC)c1OC | 20.0 | . | . | . | .
Nc1nn2cc(-c3ccccc3)nc2c2ccccc12 | 56.1* | 84.6* | 46.5 | 0.2 | 51.1*
CC(C)C[C@H](NC(=O)c1[nH]cnc1C(=O)Nc1ccc(CNC(=O)OC(C)(C)C)cc1)C(=O)OCc1ccccc1 | 47.8 | . | -3.4 | . | .
Cc1cc(NC(=O)CSc2ccc(-c3ccc4c(c3)OCO4)nn2)no1 | . | -1.3 | -2.7 | 1 | .
O=C(NC1CCCCC1)C(c1ccc(F)cc1)N(C(=O)c1csnn1)C1CC1 (configuration not stated) | 0.0 | . | . | . | .
O=C(c1cccnc1Cl)N1CCOCC1 | 1.0 | -5.3 | 30.8 | 1.1 | .
CC(C)N(Cc1ccccc1)C(=O)CN1C(=O)NC2(CCOc3ccccc32)C1=O (configuration not stated) | -2.9 | . | . | . | .
C/C(=N\NC(=O)c1n[nH]c2c1CCC2)c1ccco1 | 63.7* | . | 39.5 | . | 40.2
Cc1ccc(OCc2nc3ccccc3[nH]2)cc1 | 30.2 | 87.5* | 48.9 | 0.1 | 42.6
